Measured values as given in ChEMBL document CHEMBL1124374, “Enkephalinase inhibitors. 1. 2,4-Dibenzylglutaric acid derivatives” (J Med Chem, 1989).
The source made the active and inactive calls.

Legend:
Mus musculus [1] = experiment: Hot-plate jump-latency activity in mouse 15 minutes after subcutaneous administration; assay type: functional; conditions: sc, 0.25 h, read-out: MED
Outline: (§1)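 Male CF1 mice (18–23 g) dosed icv or sc; 15 min later placed singly on a copper hot plate held at 55 °C. Latency to jump recorded, cutoff 240 s. MED = minimum effective dose. ED200 = dose doubling jump latency.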

Neprilysin [2] = target: T1, Neprilysin (Rattus norvegicus, UniProt P07861); experiment: Inhibition of enkephalinase activity in synaptic membranes prepared from rat striatum; assay type: cell membranes
T1 sequence (P07861 whole entry): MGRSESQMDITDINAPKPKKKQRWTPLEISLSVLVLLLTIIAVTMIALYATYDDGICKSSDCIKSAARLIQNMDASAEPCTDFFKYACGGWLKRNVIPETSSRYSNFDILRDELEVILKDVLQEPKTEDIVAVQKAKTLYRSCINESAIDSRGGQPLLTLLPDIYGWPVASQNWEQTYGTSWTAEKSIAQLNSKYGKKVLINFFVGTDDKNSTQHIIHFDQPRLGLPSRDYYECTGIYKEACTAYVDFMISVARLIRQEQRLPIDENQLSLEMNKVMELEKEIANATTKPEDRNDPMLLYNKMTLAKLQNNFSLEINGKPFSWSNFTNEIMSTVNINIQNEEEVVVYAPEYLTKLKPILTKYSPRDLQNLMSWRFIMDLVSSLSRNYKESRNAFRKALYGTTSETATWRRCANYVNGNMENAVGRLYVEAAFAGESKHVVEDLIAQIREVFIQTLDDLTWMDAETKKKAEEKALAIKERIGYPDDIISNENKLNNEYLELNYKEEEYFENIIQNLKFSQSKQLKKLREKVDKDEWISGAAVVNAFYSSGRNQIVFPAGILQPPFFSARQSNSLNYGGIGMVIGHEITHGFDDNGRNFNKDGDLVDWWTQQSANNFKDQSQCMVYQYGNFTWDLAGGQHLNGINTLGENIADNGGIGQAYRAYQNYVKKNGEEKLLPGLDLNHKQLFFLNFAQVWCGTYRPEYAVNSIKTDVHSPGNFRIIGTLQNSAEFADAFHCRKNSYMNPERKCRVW

Mus musculus [3] = experiment: Doubling of hotplate jump-latency activity in mouse after intra cerebro ventricular administration of the compound; assay type: functional; outline: as §1
Mus musculus [4] = experiment: Tail-flick latency observed in CF-1 mice after the administration (30 mg/kg) followed by icv administration of DAEM ([D-Ala2,Met5]enkephalin); IA is Inactive; assay type: functional, organism-based
Outline: (§2)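 Male CF-1 mice (20–22 g) given test agent or vehicle sc, followed immediately by icv DAEM (1 μg) or vehicle. Tail-flick latency measured 30 min later, cutoff 10 s, n = 10.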

Neprilysin [5] = target: T2, Neprilysin (Oryctolagus cuniculus, UniProt P08049); experiment: (§3) Inhibition of enkephalinase activity in membranes prepared from rabbit
T2 sequence (P08049 whole entry): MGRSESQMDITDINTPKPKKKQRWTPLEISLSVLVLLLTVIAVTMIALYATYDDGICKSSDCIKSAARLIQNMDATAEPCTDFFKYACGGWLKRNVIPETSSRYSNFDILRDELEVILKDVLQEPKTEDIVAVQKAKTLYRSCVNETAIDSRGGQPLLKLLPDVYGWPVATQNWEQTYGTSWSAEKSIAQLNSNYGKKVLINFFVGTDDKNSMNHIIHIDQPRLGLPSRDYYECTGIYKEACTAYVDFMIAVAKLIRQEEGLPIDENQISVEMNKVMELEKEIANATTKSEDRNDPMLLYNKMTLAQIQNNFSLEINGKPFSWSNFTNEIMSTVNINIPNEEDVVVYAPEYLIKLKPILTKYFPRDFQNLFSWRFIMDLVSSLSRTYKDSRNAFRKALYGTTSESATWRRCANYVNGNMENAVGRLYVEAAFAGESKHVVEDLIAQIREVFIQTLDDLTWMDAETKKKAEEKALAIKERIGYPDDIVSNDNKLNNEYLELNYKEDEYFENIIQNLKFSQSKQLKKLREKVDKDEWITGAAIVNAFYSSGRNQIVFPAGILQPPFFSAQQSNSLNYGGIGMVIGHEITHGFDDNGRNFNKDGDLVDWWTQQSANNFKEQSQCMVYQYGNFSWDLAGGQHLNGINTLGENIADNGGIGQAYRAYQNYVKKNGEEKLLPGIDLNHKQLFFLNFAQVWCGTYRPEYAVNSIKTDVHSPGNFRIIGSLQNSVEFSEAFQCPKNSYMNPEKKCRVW

Neprilysin [6] = target: T2, Neprilysin; experiment: as §3; remark: listed apart in the source
Outline: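 Rabbit protease 24.11 (15 ng protein) incubated 10 min at 37 °C with [Tyr-3H]Leu-enkephalin plus unlabeled Leu-enkephalin (1 μM final) in 50 mM Tris-HCl, pH 6.5. Stopped with TFA. Tyr-Gly-Gly product separated from substrate by C4 reverse-phase HPLC (isocratic, 0.09% TFA/acetonitrile). Fractions counted by scintillation.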

Mus musculus [7] = experiment: Tail-flick latency observed in CF-1 mice after the administration (30 mg/kg) followed by icv administration of DAEM ([D-Ala2,Met5]enkephalin); assay type: functional; outline: as §2

IC50 (Neprilysin [2])	SMILES	further results
> 1 µM	CCOC(=O)C(Cc1ccccc1)CC(Cc1ccccc1)C(=O)NCCC(=O)O (stereo not given)	ED200 (Mus musculus [3]): 16 µg; minimal effective dose (Mus musculus [1]): > 100 mg/kg; Reaction time (Mus musculus [4]): inactive
0.018 µM	O=C(O)CCNC(=O)C(Cc1ccccc1)CC(Cc1ccccc1)C(=O)O (stereo not given)	–
1 µM	O=C(O)C(Cc1ccccc1)CC(Cc1ccccc1)C(=O)NCCCO (stereo not given)	–
0.04 µM	CC(C)CC(NC(=O)[C@H](Cc1ccccc1)C[C@@H](Cc1ccccc1)C(=O)O)C(=O)O (stereo not given in full)	–
0.009 µM	O=C(O)CCC(=O)NC(Cc1ccccc1)CC(Cc1ccccc1)C(=O)O (stereo not given)	–
> 1 µM	O=C(O)CCNC(=O)[C@@H](Cc1ccccc1)C[C@H](Cc1ccccc1)C(=O)O	–
> 1 µM	N#CCCNC(=O)C(Cc1ccccc1)CC(Cc1ccccc1)C(=O)O (stereo not given)	–
0.004 µM	O=C(O)CNC(=O)[C@H](Cc1ccccc1)C[C@@H](Cc1ccccc1)C(=O)O	–

Second part, the molecule before the results:

SMILES	IC50 (Neprilysin [2])	further results
O=C(O)CCNC(=O)[C@H](Cc1ccccc1)C[C@@H](Cc1ccccc1)C(=O)OC1OC(=O)c2ccccc21 (stereo not given in full)	–	minimal effective dose (Mus musculus [1]): 30 mg/kg
O=C(O)CC(=O)NC(Cc1ccccc1)CC(Cc1ccccc1)C(=O)O (stereo not given)	–	IC50 (Neprilysin [5]): 0.062 µM
O=C(O)CCC(=O)NC(Cc1ccccc1)C[C@@H](Cc1ccccc1)C(=O)O (stereo not given in full)	–	IC50 (Neprilysin [5]): 0.002 µM
O=C(O)CCCNC(=O)[C@H](Cc1ccccc1)C[C@@H](Cc1ccccc1)C(=O)O	–	IC50 (Neprilysin [6]): 0.0014 µM
O=C(O)CCCC(=O)NC(Cc1ccccc1)CC(Cc1ccccc1)C(=O)O (stereo not given)	–	IC50 (Neprilysin [5]): 0.012 µM
O=C(O)C(COCc1ccccc1)NC(=O)[C@H](Cc1ccccc1)C[C@@H](Cc1ccccc1)C(=O)O (stereo not given in full)	0.006 µM	–
CC1(C)O[C@@H]2O[C@@H](COC(=O)CCNC(=O)[C@H](Cc3ccccc3)C[C@@H](Cc3ccccc3)C(=O)[O-])[C@H]3OC(C)(C)O[C@H]3[C@@H]2O1.[Na+]	–	Reaction time (Mus musculus [7]): 8.1 s; minimal effective dose (Mus musculus [1]): > 30 mg/kg
O=C(O)c1cccc(NC(=O)[C@@H](Cc2ccccc2)C[C@H](Cc2ccccc2)C(=O)O)c1	0.09 µM	–
O=C(O)Cc1ccccc1NC(=O)[C@H](Cc1ccccc1)C[C@@H](Cc1ccccc1)C(=O)O	0.025 µM	–
O=C(O)c1ccc(NC(=O)[C@@H](Cc2ccccc2)C[C@H](Cc2ccccc2)C(=O)O)cc1	0.8 µM	–
O=C(O)CCCNC(=O)C(Cc1ccccc1)CC(Cc1ccccc1)C(=O)O (stereo not given)	–	IC50 (Neprilysin [5]): 0.057 µM
O=C(O)C(CCc1ccccc1)NC(=O)[C@H](Cc1ccccc1)C[C@@H](Cc1ccccc1)C(=O)O (stereo not given in full)	0.005 µM	–
O=C(O)CCNC(=O)C(CCc1ccccc1)CC(CCc1ccccc1)C(=O)O (stereo not given)	1 µM	–
O=C(O)C(CSCc1ccccc1)NC(=O)[C@H](Cc1ccccc1)C[C@@H](Cc1ccccc1)C(=O)O (stereo not given in full)	0.004 µM	–
O=C(O)c1ccccc1NC(=O)C(Cc1ccccc1)CC(Cc1ccccc1)C(=O)O (stereo not given)	1 µM	–
CC(C)C[C@H](NP(=O)(O)O[C@@H]1O[C@@H](C)[C@H](O)[C@@H](O)[C@H]1O)C(=O)N[C@@H](Cc1c[nH]c2ccccc12)C(=O)O [PHOSPHORAMIDON]	0.0006 µM	IC50 (Neprilysin [5]): 0.0004 µM
CC1(C)O[C@H]2[C@H](COC(=O)CCNC(=O)[C@H](Cc3ccccc3)C[C@@H](Cc3ccccc3)C(=O)O)OC(=O)[C@H]2O1	–	Reaction time (Mus musculus [7]): 9.8 s; minimal effective dose (Mus musculus [1]): > 30 mg/kg
O=C(O)C(Cc1c[nH]c2ccccc12)NC(=O)[C@H](Cc1ccccc1)C[C@@H](Cc1ccccc1)C(=O)O (stereo not given in full)	0.074 µM	–
O=C(O)c1cc(NC(=O)[C@H](Cc2ccccc2)C[C@@H](Cc2ccccc2)C(=O)O)ccc1O	0.038 µM	–
O=C(O)CCNC(=O)C(CC1CCCCC1)CC(CC1CCCCC1)C(=O)O (stereo not given)	1 µM	–
O=C(O)C(Cc1ccccc1)NC(=O)[C@H](Cc1ccccc1)C[C@@H](Cc1ccccc1)C(=O)O (stereo not given in full)	0.029 µM	–
